Laboratory results reported in ChEMBL document CHEMBL1123739, “Relationships between DNA-binding kinetics and biological activity for the 9-aminoacridine-4-carboxamide class of antitumor agents” (J Med Chem, 1987).
Several values for one entry are separate records, joined by “and”; a condition that tells them apart may be missing. Identical values can stand only once. Activity calls are given as the source filed them. No cut-off for these calls is given here.

Assays:
Calf thymus DNA [1] = test: Ratio T2/T1 of DNA dissociation constant from calf thymus; type: functional; settings: Bos taurus
Outline: (§1)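 Stopped-flow SDS-sequestration assay. Sonicated calf thymus DNA (400 µM base pairs) and 20 µM drug in 0.1 SHE buffer (2 mM HEPES, 10 µM EDTA, 99.4 mM NaCl, pH 7.0) were mixed 1:1 with 20 mM SDS at 20 °C. Absorbance decay was deconvoluted into exponential time constants by curve stripping. At least six runs were averaged; ratios were taken between time constants.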

Calf thymus DNA [2] = test: Ratio T3/T2 of DNA dissociation constant from calf thymus; type: functional; settings: Bos taurus; outline: as §1
Calf thymus DNA [3] = test: Logarithm of association constant for binding to DNA by ethidium displacement; type: nucleic-acid assay; settings: Bos taurus
Calf thymus DNA [4] = test: Ratio T4/T3 of DNA dissociation constant from calf thymus; type: functional; settings: Bos taurus; outline: as §1
Calf thymus DNA [5] = test: DNA dissociation constant from calf thymus; type: functional; settings: Bos taurus; outline: as §1
Calf thymus DNA [6] = test: DNA dissociation constant was determined from calf thymus; type: functional; settings: Bos taurus; outline: as §1
P388 [7] = test: Percentage increase in life span treated animals over those of controls injected with P388 leukemia cells; type: functional, Mus musculus
P388 [8] = test: Compound administered intraperitoneally was evaluated for optimal dose (OD) given per day after inoculation of 10e 6 P388 leukemia cells for highest nontoxic dose; type: functional, Mus musculus
Nucleic Acid = test: Difference between log K of (AT) and log K of (GC) DNA binding; type: nucleic-acid assay
L1210 = test: Evaluated for concentration which when added to cultures of L1210 leukemia cells for a period of 70 hr reduces cell numbers of 50% of control cultures; type: functional, cell-based; settings: Mus musculus, L1210, 70 h
P388 [9] = test: Percentage increase in life span treated animals over those of controls injected with P388 leukemia cells; NA means no activity (ILS <20%) at all dose levels; type: functional; settings: Mus musculus
Calf thymus DNA [10] = test: Ratio T2/T1 of DNA dissociation constant of poly(dG-dC) from calf thymus; type: functional; settings: Bos taurus
Calf thymus DNA [11] = test: Ratio T3/T2 of DNA dissociation constant of poly(dG-dC) from calf thymus; type: functional; settings: Bos taurus
Calf thymus DNA [12] = test: Dissociation constant of poly(dG-dC)DNA binding in calf thymus; type: functional; settings: Bos taurus
Calf thymus DNA [13] = test: Dissociation constant of poly(dG-dC)DNA in calf thymus; type: functional; settings: Bos taurus
P388 [14] = test: Percentage increase in life span treated animals over those of controls injected with P388 leukemia cells;NA means no activity (ILS<20%) at all dose levels; type: functional; settings: Mus musculus
P388 [15] = test: Percentage increase in life span treated animals over those of controls injected with P388 leukemia cells; NA means no activity (ILS<20%) at all dose levels; type: functional; settings: Mus musculus
Calf thymus DNA [16] = test: Ratio of DNA dissociation constant from calf thymus; type: functional; settings: Bos taurus; outline: as §1
P388 [17] = test: Percentage increase in life span treated animals over those of controls injected with P388 leukemia cells; Na means no activity (ILS<20%) at all dose levels; type: functional; settings: Mus musculus
[18] = test system: L1210 (mouse leukemia cells); test: Ability to inhibit growth of mouse leukemia L1210 cells

Compound	Ratio (Calf thymus DNA [1])	Ratio (Calf thymus DNA [2])	Log K (Calf thymus DNA [3])	Ratio (Calf thymus DNA [4])	Time constant T1 (Calf thymus DNA [5])	Time constant T3 (Calf thymus DNA [5])	Time constant T4 (Calf thymus DNA [5])	Time constant T2 (Calf thymus DNA [6])	ILS (P388 [7])	OD (P388 [8])	Log K delta (Nucleic Acid)	also measured
CCN(CC)CCNC(=O)c1cccc2c(N)c3ccccc3nc12	4.3	3.9	7.26 and 7.59	5.5	3 ms	51 ms	280 ms	13 ms	70	5.9 mg/kg	0.33	
Nc1c2ccccc2nc2ccccc12 [AMINACRINE]	6.3		6.08 and 6.11		2.5 ms			15 ms		20 mg/kg	0.07	IC50 (L1210): 2.6 µM
COc1ccc2c(N)c3ccccc3nc2c1C(=O)NCCN(C)C	2.9	4.4	7.21 and 7.12		7 ms	87 ms		20 ms			-0.09	ILS (P388 [9]): inactive
COc1cc(C(=O)NCCN(C)C)c2nc3ccccc3c(N)c2c1	4	3.9		6.6	20 ms	311 ms	2050 ms	79 ms	72		0.76	
COc1ccc2nc3c(C(=O)NCCN(C)C)cccc3c(N)c2c1	2.8	2.6	7.64 and 7.66	5.2	9 ms	64 ms	330 ms	25 ms			0.02	ILS (P388 [9]): inactive
COc1cccc2c(N)c3cccc(C(=O)NCCN(C)C)c3nc12	4.1	4.3	7.62 and 7.83	3.6	17 ms	299 ms	1080 ms	69 ms	81		0.21	
CN(C)CCCCNC(=O)c1cccc2c(N)c3ccccc3nc12	4	3.3	7.49 and 7.43		4 ms	52 ms		16 ms			-0.06	Ratio (Calf thymus DNA [10]): 6.5; Ratio (Calf thymus DNA [11]): 3.3; Time constant T1 (Calf thymus DNA [12]): 4 ms; Time constant T2 (Calf thymus DNA [13]): 26 ms; Time constant T3 (Calf thymus DNA [13]): 86 ms; IC50 (L1210): 0.43 µM
COc1ccc(C(=O)NCCN(C)C)c2nc3ccccc3c(N)c12	4.6	3.5	7.31 and 7.52	6.4	22 ms	355 ms	2270 ms	102 ms	27		0.21	IC50 (L1210): 0.0006 µM
CN(C)CCCCCCNC(=O)c1cccc2c(N)c3ccccc3nc12	4.8	4.2	7.41 and 7.4		4 ms	80 ms		19 ms			-0.01	
Nc1c2ccccc2nc2c(C(=O)NCCN3CCOCC3)cccc12	10	3.3	7.29 and 7.58	4.4	4 ms	135 ms	590 ms	40 ms		30 mg/kg	0.29	ILS (P388 [14]): inactive
COc1ccc2c(N)c3cccc(C(=O)NCCN(C)C)c3nc2c1	3.2	3.3	7.33 and 7.71	3.7	26 ms	271 ms	1000 ms	83 ms			0.38	ILS (P388 [9]): inactive
CN(C)CCNC(=O)c1ccc2c(N)c3ccccc3nc2c1	4.5	3.6	7.18 and 7.66		6 ms	98 ms		27 ms		250 mg/kg	0.48	ILS (P388 [15]): inactive
CN(C)CCCNC(=O)c1cccc2c(N)c3ccccc3nc12	3.8	2.9	7.51 and 7.6		4 ms	44 ms		15 ms		50 mg/kg	0.09	ILS (P388 [15]): inactive
CN(C)CCNC(=O)c1cccc2c(N)c3ccccc3nc12									98			
CN(C)CCCCCNC(=O)c1cccc2c(N)c3ccccc3nc12	4	3.6	7.45		4 ms	58 ms		16 ms			0	
Nc1c2ccccc2nc2c(C(=O)NCCNCCO)cccc12			7.34 and 7.73		5 ms	49 ms	214 ms	17 ms	73	20 mg/kg	0.39	Ratio (Calf thymus DNA [16]): 3.4 and 2.9 and 4.4
CN(C)CCNC(=O)c1ccc2nc3ccccc3c(N)c2c1	2.7	3.37	7.08 and 7.55		10 ms	90 ms		27 ms		12.5 mg/kg	0.47	ILS (P388 [15]): inactive
CN(C)CCN(C)C(=O)c1cccc2c(N)c3ccccc3nc12	5.5		6.37		2 ms			11 ms		30 mg/kg	0	IC50 (L1210): 5.3 µM; ILS (P388 [9]): inactive
CN(C)CCNS(=O)(=O)c1cccc2c(N)c3ccccc3nc12	4.2				5 ms			21 ms		65 mg/kg		ILS (P388 [17]): inactive; IC50 [18]: 13 µM
COc1cccc2nc3c(C(=O)NCCN(C)C)cccc3c(N)c12	5	5.6	7.68 and 7.55		6 ms	168 ms		30 ms			-0.18	ILS (P388 [9]): inactive
